Source: PubChem
Rows were chosen to be rich in hits. Some 4.1% of all compounds tested hit in one or more screens of this group.
Cl transport mod: KCC2 cotransporter modulators, thallium flux, primary screen, cell-based, HEK293 KCC2, FluoZin-2 fluorescence, MLSMR; KCC2 cells, thallium flux FluoZin-2 fluorescence; 190,000 tested, 2.2% active; Solute carrier family 12 member 5 (Homo sapiens), Q9H2X9; B-score of Tl+ flux slope (higher = more flux/activation; lower = inhibition) at 10 µM;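 active = thallium flux slope and its plate-corrected score both differing from the plate sample mean at a set confidence after two filtering rounds, in either direction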;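 also: slope of fluorescence scaled to starting intensity during 10 to 20 s after thallium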
hERG rescue: hERG rescue from dofetilide block, primary screen, cell-based, CHO-hERG, FluxOR thallium flux, dofetilide IC70 | dofetilide IC70 present | activation (rescue from dofetilide block), less the hit threshold, % at 10 µM | 310,000 tested, 0.51% active | Voltage-gated inwardly rectifying potassium channel KCNH2 (Homo sapiens), Q12809;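 active = activation above the mean of controls blocked by dofetilide plus 5 SD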;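 also: thallium influx through hERG after potassium depolarization seen as dye fluorescence rise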
KCNK9 inh: KCNK9 potassium channel inhibitors, primary screen, HEK293 cells, thallium flux. Potassium channel subfamily K member 9 (Homo sapiens), Q9NPC2. FluxOR thallium flux fluorescence; active compounds read low. B-score at 10 µM. 310,000 tested, 1.2% active. AID 488922, 2010;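 active = ratio B-score over 3 SD below the library mean, with starting fluorescence within 5 SD of its mean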;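 also: negative B-score means less thallium flux so channel inhibition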
KCNQ1 pot: potentiators or activators of KCNQ1 channel, primary screen, cell-based, thallium flux, high-throughput; Potassium voltage-gated channel subfamily KQT member 1 (Homo sapiens), P51787; 310,000 tested, 0.35% active; B-score at 10 µM; CHO-K1 KCNQ1, thallium flux FluxOR fluorescence; active compounds read high;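 active = fluorescence ratio B-score, a plate-corrected score, at least three library SD, with initial intensity B-score within 5 SD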
Target sequence (P51787 whole entry, looked up): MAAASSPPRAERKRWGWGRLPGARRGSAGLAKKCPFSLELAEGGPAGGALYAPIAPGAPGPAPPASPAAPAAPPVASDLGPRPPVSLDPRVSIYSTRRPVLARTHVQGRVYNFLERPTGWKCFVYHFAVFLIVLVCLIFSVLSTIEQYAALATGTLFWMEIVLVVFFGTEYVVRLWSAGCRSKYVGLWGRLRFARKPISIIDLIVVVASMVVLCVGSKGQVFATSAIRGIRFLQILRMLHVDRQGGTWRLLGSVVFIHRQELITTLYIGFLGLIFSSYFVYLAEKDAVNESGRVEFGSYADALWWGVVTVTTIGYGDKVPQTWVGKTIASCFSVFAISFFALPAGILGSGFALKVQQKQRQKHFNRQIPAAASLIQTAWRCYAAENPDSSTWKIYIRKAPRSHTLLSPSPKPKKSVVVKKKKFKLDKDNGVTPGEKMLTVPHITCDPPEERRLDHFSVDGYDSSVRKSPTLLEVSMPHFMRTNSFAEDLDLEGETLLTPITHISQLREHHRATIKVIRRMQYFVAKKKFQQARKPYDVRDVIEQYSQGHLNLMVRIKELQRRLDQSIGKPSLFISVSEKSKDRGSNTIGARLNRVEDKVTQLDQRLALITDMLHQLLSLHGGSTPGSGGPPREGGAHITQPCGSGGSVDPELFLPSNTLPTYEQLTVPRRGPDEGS
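System: Stable KCNQ1 CHO-K1 line | Incubation: 90 min dye loading and 20 min compound exposure, both at room temperature | Measure: Ratio B score | Medium: Assay buffer for compound exposure, DMSO matched across wells | Compound dosing: Single-concentration screen | Probe or stimulus: K+/Tl+ depolarizing stimulus | Measured by: Kinetic FluxOR fluorescence, 10 s baseline plus 110 s post-stimulus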
KCNQ1 inh: inhibitors of human KCNQ1 channel, primary screen, cell-based, thallium flux, high-throughput | CHO-K1 KCNQ1, FluxOR thallium flux fluorescence; active compounds read high | B-score at 10 µM | 310,000 tested, 1.3% active | AID 2642, 2010;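 active = compounds whose thallium flux B-score, printed positive for inhibition, exceeds three library SD while starting fluorescence stays within three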;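 also: channel opened by potassium depolarization with thallium stimulus after 20 min compound exposure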
KCNK3 inh: human KCNK3 channel inhibitors, primary screen, CHO cells, FluxOR thallium flux, B-score; Potassium channel subfamily K member 3 (Homo sapiens), O14649; FluxOR fluorescence; active compounds read low; B-score at 10 µM; 340,000 tested, 0.84% active; AID 602410, 2012;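 active = B-score under library mean minus 4 SD, starting fluorescence ratio at most library mean plus 5 SD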;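 also: more negative B-score means stronger inhibition of thallium flux through KCNK3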
KCNK9 block conf: KCNK9 potassium channel inhibitors, confirmation, HEK293 cells, thallium flux, duplicate; inhibition, % at 10 µM; FluxOR thallium flux fluorescence; 4,900 tested, 43% active; shares compounds with KCNK9 inh; AID 492992, 2010;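 active = thallium signal inhibited by more than 5 SD of the compound-free buffer control wells, on both duplicate plates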
Kir21 sel: mouse Kir2.1 channel inhibition, confirmation, selectivity assay for KCNK9 modulator project, cell-based, HEK293, thallium flux; shares compounds with KCNK9 inh; Kir2.1 cells, FluxOR thallium flux fluorescence; inhibition, % at 10 µM; 4,900 tested, 4% active;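 active = thallium signal drop more than 5 SD beyond the mean of the no-compound control wells, seen in both duplicate plates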;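 also: signal is fluorescence rise after thallium addition divided by baseline fluorescence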
HEK293 Tl ctr: thallium flux in non-induced HEK293 cells, confirmation, counter-screen for KCNK9 inhibitor project, cell-based, second counter screen, non-induced KCNK9-HEK293. AID 492997, 2010. FluxOR thallium flux. shares compounds with KCNK9 inh. inhibition, % at 10 µM. 4,900 tested, 40% active;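 active = thallium signal drop beyond 5 SD of the untreated control mean, on both duplicate plates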
Hits are given with their value; - = inactive; . = not tested or not shown.

SMILES	Cl transport mod	hERG rescue	KCNK9 inh	KCNQ1 pot	KCNQ1 inh	KCNK3 inh	KCNK9 block conf	Kir21 sel	HEK293 Tl ctr
N#CC1=C2SCN(c3ccccc3)CN2C(=O)CC1c1c(Cl)cccc1Cl (stereo not drawn)	-	-	-	-	-	-	-	-	-
Cc1ccc(Cl)c(N/C=C/C(=O)c2ccccc2)c1	.	-	-15	-	-	-	70%	-	38%
CCC(CC)NC(=O)CSc1ccc(S(=O)(=O)N2CCOCC2)cn1	.	.	.	.	.	-	.	.	.
Cc1ccc(Cn2c(SCC(=O)N/N=C/c3ccc(C)o3)nc3ccccc32)cc1	-	-	-21	-	-	-	55%	-	41%
O=[N+]([O-])c1cc(/C=N\Nc2ccccn2)ccc1Cl	.	-	-	-	-	-	.	.	.
Cc1ccc(C(=O)CCC(=O)Nc2cccc(C)c2)cc1	.	-	-	-	-	-	.	.	.
O=C(Nc1ccc(S(=O)(=O)Nc2cnc3ccccc3n2)cc1)c1ccc([N+](=O)[O-])cc1Cl	.	-	-	-	-	-	.	.	.
COc1ccc2oc(C(=O)N(C)CCOc3ccc(Cl)cc3)c(C)c2c1	.	-	-	-	-	-	-	-	-
COc1ccccc1N1CCN(C(=O)c2ccc(-c3ccc(Cl)cc3)o2)CC1	.	.	.	.	.	-	.	.	.
COc1ccc(C(=O)N(Cc2nc(-c3ccc(C)cc3)no2)C2CCCCC2)cc1OC	.	-	-	-	-	-	-	-	-
COc1cccc(N=Nc2ccc(O)c3ncccc23)c1	.	16	-	-	-	-	-	-	-
CCOC(=O)C1=C(CSc2nc(-c3ccccc3)ccc2C#N)OC(N)=C(C#N)C1c1cccnc1 (stereo not drawn)	-	-	-18	-	-	-17	68%	-	40%
CC(C(=O)N1CCc2ccccc21)N1CCN(c2cccc(C(F)(F)F)c2)CC1 (stereo not drawn)	.	-	-	-	-	-	-	-	-
CCN(CC)c1ccc(/C=N/N2CCN(Cc3ccc(C)cc3)CC2)c(O)c1	-	-	-	-	-	-	-	-	-
COc1ccc(CC(=O)NNC(=O)c2cccs2)cc1OC	-	-	-	-	-	-	.	.	.
CCOc1ccccc1C1N=C(c2ccc(OC)cc2)CC(c2ccccc2O)N1 (stereo not drawn)	-	-	-	-	-	-	-	-	-
COc1ccc(Nc2nc(NCC3CCCO3)c3ccccc3n2)c(OC)c1 (stereo not drawn)	-	-	-	-	-	-	.	.	.
COc1ccc(O)c(/C=N/Nc2nc(Nc3ccccc3)nc(-n3nc(C)cc3C)n2)c1	-	-	-12	-	10	-	46%	-	-
COc1ccccc1CC(=O)Nc1nc(-c2ccc(F)c(F)c2)cs1	.	-	-17	-	-	-	-	-	39%
CCc1cccc(NC(=S)N2CCC(c3ccccc3)C2)c1 (stereo not drawn)	-	-	-	-	-	-	-	-	-
O=C(CNC(=O)c1cccc(OC(F)F)c1)OCn1nnc2ccccc2c1=O	-	-	-	-	-	-	.	.	.
COc1ccc2c(c1)c(C(=O)N/N=C/c1cn(C)c3ccccc13)c(C)n2C	-	-	-9.4	-	-	-	-	-	-
COc1cc2c(cc1OC)CN(C(=O)c1ccc(-c3ccccc3)cc1)CC2	.	-	-	-	-	-	.	.	.
O=C(c1ccc(N2CCCC2)c([N+](=O)[O-])c1)N1CCc2ccccc2C1	.	-	-	-	-	-	.	.	.
CCCNC(=S)N1CCN(C(c2ccccc2)c2ccccc2)CC1	-	-	-	-	-	-	.	.	.
SMILES	Cl transport mod	hERG rescue	KCNK9 inh	KCNQ1 pot	KCNQ1 inh	KCNK3 inh	KCNK9 block conf	Kir21 sel	HEK293 Tl ctr
Cc1cc(OCC(=O)NC(C)(C)C)ccc1Cl	-	-	-	-	-	-	.	.	.
COC(=O)c1ccc(-c2noc(CN(C)CCC3CCCCO3)n2)cc1 (stereo not drawn)	-	-	-	-	-	-	-	-	-
CCN(CC)S(=O)(=O)c1cccc(NC(=O)C2CC(=O)N(c3ccc4c(c3)OCCO4)C2)c1 (stereo not drawn)	.	-	-	-	-	-	.	.	.
CC(C)CC(c1nnnn1C(C)C)N1CCN(c2cccc(Cl)c2)CC1 (stereo not drawn)	-	-	-9.9	-	-	-	44%	-	40%
Cc1ccccc1CSc1nc2ccccc2c(=O)n1C	.	.	.	.	.	-	.	.	.
NC(N)=Nc1nc(-c2ccccc2)c2ccccc2n1	-	-	-9.6	-	-	-	27%	-	-
Cc1ccc2nc(NNC(=O)c3ccc(S(=O)(=O)N4CCc5ccccc5C4)cc3)sc2c1	-	-	-	-	7	-	-	-	-
CC(=O)C[C@@H](O)CC(=O)[C@@H]1OC(=O)CCCCC/C=C/Cc2ccccc21	.	.	.	.	.	-	.	.	.
CSc1ccc(C(=O)C2CCCN(C(=O)c3nonc3C)C2)cc1 (stereo not drawn)	.	-	-	-	-	-	-	-	-
O=C1N=c2ccc(Br)cc2=C1c1sc(=S)n(NS(=O)(=O)c2ccccc2)c1O	-	-	-	-	-	-	-	-	-
COc1ccccc1OCCOCCOc1ccc(C)cc1Br	-	-	-	-	-	-	-	-	-
CCOC(=O)Cc1c(C)nc2c(-c3ccccc3)c(C)nn2c1C	-	-	-	-	-	-	-	-	-
CC(C)(C)c1ccc(C(=S)N2CCN(c3ccccc3)CC2)cc1	-	-	-	-	6	-	-	-	-
C=C(C)COc1ccc(-c2ncncc2-c2ccc(Br)cc2)c(O)c1	.	-	-	-	-	-	-	-	-
O=C1NC2(CCCc3ccccc32)C(=O)N1Cc1nnc(-c2ccccc2Br)o1 (stereo not drawn)	-	-	-	-	-	-	.	.	.
O=C(NNC(=S)Nc1ccc(Br)cc1)c1ccccc1Br	.	-	-	-	-	-	-	-	-
COc1cc(OC)c(C2CC(=O)N3CN(C)CSC3=C2C#N)cc1OC (stereo not drawn)	.	-	-	-	-	-	.	.	.
